Source: ChEMBL document CHEMBL1154325, “Cytotoxic clerodane diterpenoids from Casearia obliqua” (J Nat Prod, 2009)

Tests used:
[1] = test system: HL-60; test: Cytotoxic activity against human HL60 cells after 69 hrs by MTT assay; assay type: functional, cell-based; conditions: HL-60, 69 h
Procedure, shortened: (§1)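 Cells were grown in RPMI 1640 with 10% FBS, 2 mM glutamine, penicillin and streptomycin at 37 °C under 5% CO2, then plated. After 24 h, compounds in DMSO were added at 0.39-25 µg/mL, with doxorubicin at 0.01-0.58 µg/mL as positive control. After 69 h, MTT at 0.5 mg/mL was added for 3 h. Formazan was dissolved in DMSO and read at 595 nm. IC50 came from nonlinear regression.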

[2] = test system: HCT-8; test: Cytotoxic activity against human HCT8 cells after 69 hrs by MTT assay; assay type: functional, cell-based; conditions: HCT-8, 69 h; procedure, shortened: as §1
[3] = test system: MDA-MB-435 (Homo sapiens); test: Cytotoxic activity against human MDA-MB-435 cells after 69 hrs by MTT assay; conditions: MDA-MB-435, 69 h
[4] = test system: SF-295; test: Cytotoxic activity against human SF295 cells after 69 hrs by MTT assay; assay type: functional, cell-based; conditions: SF-295, 69 h; procedure, shortened: as §1

Row | Structure (SMILES) | IC50 [1] [µM] | IC50 [2] [µM] | IC50 [3] [µM] | IC50 [4] [µM]
1 | C=C/C(C)=C/C[C@]1(C)[C@H]2C[C@H](O)C=C3[C@H](OC(C)=O)O[C@@H](OC(C)=O)[C@@]32[C@H](OC(=O)/C=C/c2ccccc2)C[C@@H]1C | > 5 | > 5 | > 5 | > 5
2 | COc1cccc2c1C(=O)c1c(O)c3c(c(O)c1C2=O)C[C@@](O)(C(=O)CO)C[C@@H]3O[C@H]1C[C@H](N)[C@H](O)[C@H](C)O1 [DOXORUBICIN] | 0.07 | 1.5 | 0.12 | 0.75
3 | C=C/C(C)=C/C[C@]1(C)[C@H]2C[C@@H](OC(C)=O)C=C3[C@H](OC(C)=O)O[C@@H](OC(C)=O)[C@@]32[C@H](OC(=O)c2ccc(O)cc2)C[C@@H]1C [CASEOBLIQUIN A] | > 5 | > 5 | > 5 | > 5
